SENP1 FRET inh: human SENP1 catalytic domain inhibitors, primary screen, biochemical, FRET, uHTS; Sentrin-specific protease 1 (Homo sapiens), Q9P0U3; recombinant SENP1 catalytic domain, CyPet-SUMO1-YPet FRET cleavage; inhibition, % at 10 µM; 360,000 compounds, 0.21% hits; AID 624204, 2012;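 active = inhibition at least 30% at 10 µM, raw YFP signal under a set limit, fluorescence ratio 0.5 to 1.5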;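 note: 0% = enzyme with DMSO and 100% = no enzyme wells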
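Assay system: hSENP1 catalytic domain, recombinant. Amount: SENP1 enzyme, 20 pM final. Schedule: 50 min reaction, RT, dark. Technique: FRET, CFP and YFP emission. Control set: no-enzyme wells low, DMSO-plus-enzyme wells high control.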
SENP8 block-1: SENP8 protease inhibitors, primary screen, biochemical, luminescence. 330,000 compounds, 1.2% hits. Sentrin-specific protease 8 (Homo sapiens), Q96LD8. purified SENP8, Z-RLRGG-aminoluciferin cleavage. AID 2540, 2010. inhibition, % at 10 µM; in the data active = inhibition above about 50%
Target sequence (Q96LD8 whole entry, looked up): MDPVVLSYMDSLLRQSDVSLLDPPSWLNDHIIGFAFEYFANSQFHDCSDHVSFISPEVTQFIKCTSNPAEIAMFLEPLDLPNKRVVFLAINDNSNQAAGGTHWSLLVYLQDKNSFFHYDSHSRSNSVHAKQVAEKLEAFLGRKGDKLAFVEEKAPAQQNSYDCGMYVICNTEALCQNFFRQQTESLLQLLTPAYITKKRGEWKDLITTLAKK
SENP6 inh: SENP6 protease inhibitors, primary screen, biochemical, luminescence, uHTS | Sentrin-specific protease 6 (Homo sapiens), Q9GZR1 | Recombinant SENP6 catalytic domain, aminoluciferin luminescence | inhibition, % at 10 µM | 330,000 compounds, 1.8% hits | AID 2599, 2010;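 active = inhibition above about 50% at the single tested dose, limit read from the data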;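 note: plate controls were DMSO wells with enzyme for no effect and DMSO wells lacking enzyme for full effect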
Target sequence (Q9GZR1 628-1112 limits assumed): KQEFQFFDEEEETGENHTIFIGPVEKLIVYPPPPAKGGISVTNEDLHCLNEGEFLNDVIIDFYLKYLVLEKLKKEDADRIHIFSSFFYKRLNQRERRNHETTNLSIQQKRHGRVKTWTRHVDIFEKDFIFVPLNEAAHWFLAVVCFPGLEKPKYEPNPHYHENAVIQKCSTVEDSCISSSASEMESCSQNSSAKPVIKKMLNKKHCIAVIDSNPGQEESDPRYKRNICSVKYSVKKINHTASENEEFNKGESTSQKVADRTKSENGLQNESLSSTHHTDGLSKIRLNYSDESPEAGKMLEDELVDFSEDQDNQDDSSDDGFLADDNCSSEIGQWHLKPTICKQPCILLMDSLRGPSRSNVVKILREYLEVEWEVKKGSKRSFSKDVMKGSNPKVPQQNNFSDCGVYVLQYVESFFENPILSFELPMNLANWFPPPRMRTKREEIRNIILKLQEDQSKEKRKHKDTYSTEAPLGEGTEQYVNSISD
HSP90 refold inh: HSP90 inhibitors, primary screen, cell lysate, luminescence. Heat shock protein HSP 90 (rabbit reticulocyte lysate; luciferase refolding). Rabbit reticulocyte lysate, luciferase refolding luminescence, 3 h. inhibition, % at 5.6 µM. 290,000 compounds, 0.91% hits. AID 1789, 2009;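 active = inhibition above the screen-wide mean plus 3 SD, computed separately per campaign, cut at about 16% in these data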;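 note: 0% = DMSO wells and 100% = 60 µM geldanamycin wells; inhibitors lower the luminescence because luciferase stays unfolded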
SENP8 block-2: human SENP8 protease inhibitors, primary screen, biochemical, fluorescence, Nedd8 protein substrate, uHTS; inhibition, % at 20 µM; recombinant SENP8; 360,000 compounds, 0.64% hits; in the data active = inhibition mostly above about 40%, no sharp cut-off; inactive = mostly below about 27%
SENP7 block: SENP7 protease inhibitors, primary screen, biochemical, luminescence, uHTS; Sentrin-specific protease 7 (Homo sapiens), Q9BQF6; recombinant SENP7, Z-RLRGG-aminoluciferin luminescence, 40 min; 330,000 compounds, 1.5% hits; inhibition, % at 5 µM;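 active = inhibition above about 50% at the single test dose, limit read from the data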;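 note: plate controls were DMSO with enzyme for no effect and no enzyme buffer wells for full effect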
SENP8 confirm: SENP8 protease inhibitors, retest, confirmation, biochemical, luminescence, single concentration; shares compounds with SENP7 block; Recombinant SENP8, Z-RLRGG-aminoluciferin luminescence, 60 min; inhibition, % at 12.5 µM; 6,200 compounds, 40% hits;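 active = mean inhibition across replicates above about 50%, limit read from the data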
SENP6 confirm: SENP6 protease inhibitors, confirmation, biochemical, luminescence, single concentration; shares compounds with SENP7 block; recombinant SENP6, Z-RLRGG-aminoluciferin luminescence; inhibition, % at 12.5 µM; 6,200 compounds, 58% hits; AID 488915, 2010
SENP7 conf: SENP7 protease inhibitors, retest, confirmation, biochemical, luminescence, single concentration; shares compounds with SENP7 block; recombinant SENP7, Z-RLRGG-aminoluciferin luminescence, 40 min; inhibition, % at 12.5 µM; 6,200 compounds, 69% hits
Casp3 select: caspase-3 protease inhibitors, confirmation, selectivity assay for SENP inhibitor project, biochemical, single concentration; shares compounds with SENP7 block; purified caspase-3, Z-DEVD-aminoluciferin luminescence, 60 min; inhibition, % at 12.5 µM; 6,200 compounds, 60% hits; AID 488918, 2010;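 active = mean inhibition above about 50%, limit read from the data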;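 note: plate controls were enzyme with DMSO for no effect and wells without caspase-3 for full effect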
SENP luc ctr: counter-screen for SENP inhibitors: luminescence interference | shares compounds with SENP7 block | Pre-incubated SENP8/Z-RLRGG-aminoluciferin, luciferase luminescence interference | inhibition, % at 12.5 µM | 6,200 compounds, 39% hits | AID 488919;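 active = mean inhibition above about 50% when retested at one dose, limit read from the data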;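 note: plate controls were DMSO wells with completed reaction for no effect and substrate without enzyme for full effect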
* = called active by the depositor; i = inactive; . = no result shown. The list is not random: actives were taken first. Their share in the collection is about 2.9%.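 Rule for the calls, unless noted: active = mean inhibition above about 50% in the one-dose retest (limit read from the data); inactive = the rest.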

SMILES | SENP1 FRET inh | SENP8 block-1 | SENP6 inh | HSP90 refold inh | SENP8 block-2 | SENP7 block | SENP8 confirm | SENP6 confirm | SENP7 conf | Casp3 select | SENP luc ctr
O=S(c1ccccc1)c1ccccc1 | 1.3 | . | . | . | 9.6 | . | . | . | . | . | .
O=C(O)c1ccc(Cl)c2c1C1C=CCC1C(c1ccccn1)N2 (stereo not given) | . | -10.4 | -9.1 | 1.5 | . | -12.1 | . | . | . | . | .
Cc1ncoc1C(=O)Nc1ccc2c(c1)OCCO2 | -0.3 | 59.8* | 64.3* | 7.2 | 2.7 | 77.0* | 70.4* | 66.0* | 89.3* | 91.4* | 72.5*
Cc1cc(C(=O)NNC(=S)NC(C)c2ccccc2)c2ccccc2n1 (stereo not given) | 4.9 | 0.2 | -2.8 | -0.7 | -71.1 | 0.1 | . | . | . | . | .
COC(=O)c1c(-c2cccnc2)csc1NC(=O)c1ccc2c(c1)OCO2 | -16.1 | 72.8* | 72.3* | 2.8 | -464.6 | 95.5* | 11.5 | 21.2 | 20.7 | 36.2 | 0.1
Cc1cccc(C(=O)Nc2ccc(O)cc2C(=O)O)c1 | 3.6 | 88.2* | 93.4* | -1.8 | 12.6 | 77.4* | 88.2* | 90.0* | 99.9* | 95.3* | 90.6*
COc1ccc(C(=O)CN2Cc3ccccc3C2=N)cc1 | 0.3 | 1.8 | 5.9 | 13.9 | 6.1 | -1.0 | . | . | . | . | .
COc1ccc(C2C(C#N)=C(C)NC(C)=C2C(=O)OC(C)C)c(OC)c1 (stereo not given) | -2.5 | -5.2 | -2.2 | -0.5 | -399.6 | 0.1 | . | . | . | . | .
COc1cccc(-c2nc(-c3ccc(C(=O)O)cc3)no2)c1 | 2.1 | 95.4* | 99.0* | . | -12.1 | 97.2* | 99.2* | 99.9* | 103.2* | 99.1* | 86.4*
COc1ccc(C(=O)N/N=C/C(=O)c2ccccc2)cc1 | -1.5 | 58.1* | 80.4* | 7.1 | 5.8 | 83.6* | 31.8 | 72.1* | 92.5* | 78.7* | 30.4
O=C(Nc1ccc(OC(=O)c2cccs2)cc1)c1ccco1 | 1.0 | 67.4* | 86.5* | 5.0 | 27.6 | 82.5* | 72.1* | 71.7* | 94.3* | 77.3* | 43.7
CNC(=O)c1ccsc1NC(=O)c1ccc2c(c1)CCCC2 | -2.7 | 38.4 | 58.7* | -6.7 | -200.5 | 53.9* | 59.5* | 60.0* | 82.2* | 32.3 | 21.7
O=C(/C=C/c1cccc(Cl)c1)NCCCN1CCOCC1 | 1.7 | -6.6 | 3.9 | 4.1 | 4.6 | 0.8 | . | . | . | . | .
CN1C(=O)/C(=C/c2ccc(C(=O)Nc3ccc(O)cc3C(=O)O)cc2)SC1=S | 5.3 | 95.9* | 92.7* | -5.7 | 25.7 | 60.0* | 61.7* | 96.6* | 70.0* | 98.3* | 29.0
Cc1ccc(C(=O)c2c(C)oc3c2C(=O)C(=O)c2ccccc2-3)cc1 | 6.5 | 29.4 | 19.0 | 8.1 | 105.9* | 51.0* | 22.2 | 56.6* | 17.2 | -1.7 | 0.6
COc1ccc2nc(SCC(C)=O)c(C#N)cc2c1 | 45.5 | 60.9* | 69.5* | -6.0 | -52.2 | 60.1* | 0.3 | 71.9* | 92.0* | 72.5* | 51.6*
CCOC(=O)N1CCC(Nc2c(N3CCN(c4cc(Cl)ccc4C)CC3)c(=O)c2=O)CC1 | -1.4 | -8.6 | -4.3 | -2.0 | 10.8 | 7.0 | . | . | . | . | .
CCOc1ccc(NC(=O)N2CCC(c3nc4ccccc4o3)CC2)cc1 | 3.0 | -5.0 | -34.3 | 0.8 | 25.4 | 0.5 | . | . | . | . | .
CC(C)C[C@@H]1NC(=O)[C@H](Cc2ccc(O)cc2)NC(=O)[C@H](CCC(N)=O)NC(=O)c2cc([N+](=O)[O-])cc(I)c2NCC[C@@H](C(N)=O)NC1=O | . | -3.4 | -4.1 | 1.3 | . | -4.5 | . | . | . | . | .
COC(=O)c1ccc(C(=O)Nc2nc3cc(N)c(C)cc3s2)cc1 | 15.1 | -0.8 | 18.5 | 2.1 | 29.1 | -0.3 | . | . | . | . | .
CC(=O)C1=C(O)C2(C)c3c(O)c(C)c(O)c(C(C)=O)c3OC2CC1=O (stereo not given) | 5.9 | . | . | . | 18.7 | . | . | . | . | . | .
O=C(NCc1ccccc1)c1cccc(COc2cc(Cl)ccc2Cl)c1 | 0.0 | 8.0 | 16.8 | 7.3 | 12.1 | -5.1 | . | . | . | . | .
CCc1ccccc1NC(=O)c1ccc(CN2CCC(Cc3ccccc3)CC2)cc1 | -1.4 | -1.7 | 4.0 | -1.9 | 15.1 | -1.2 | . | . | . | . | .
Cc1ccccc1NCC(=O)N/N=C/c1c(C)c(C(=O)c2ccc(Cl)cc2)n2ccccc12 | 27.4 | 5.1 | 13.3 | -1.4 | 2.2 | 3.3 | . | . | . | . | .
Cc1ccc(/C=N/Nc2ccc(C(=O)O)cc2)s1 | -38.2 | 96.7* | 94.5* | 78.9* | -166.7 | -6.9 | 52.1* | 101.4* | 104.1* | 99.1* | 100.1*
SMILES | SENP1 FRET inh | SENP8 block-1 | SENP6 inh | HSP90 refold inh | SENP8 block-2 | SENP7 block | SENP8 confirm | SENP6 confirm | SENP7 conf | Casp3 select | SENP luc ctr
CCNC(=O)C1CCCN(C(=O)Cc2cccs2)CC1 (stereo not given) | 0.5 | . | . | . | 22.7 | . | . | . | . | . | .
CCOC(=O)N1CCN(C2=Nc3cccc4cccc2c34)CC1 | -18.3 | 47.9 | 75.4* | 0.5 | -38.8 | -1.2 | -20.1 | -16.7 | -4.2 | -5.1 | -2.4
Cc1ccc(O)c(N/C=C/C(=O)c2ccc(F)cc2)c1 | -22.6 | 79.6* | 82.4* | 6.2 | -39.9 | 68.4* | 61.1* | 79.7* | 95.3* | 67.1* | 22.1
C=C(C)Cn1c(N2CCC(Cc3ccccc3)CC2)nc2c1c(=O)[nH]c(=O)n2C | 0.9 | 81.0* | 97.6* | 2.9 | 19.3 | 4.5 | 22.6 | 20.7 | 1.1 | 6.1 | 0.0
CCOC(=O)/C(N=Nc1ccc2c(c1)OCO2)=C(\C)O | 10.0 | 15.1 | 30.4 | 2.2 | 21.4 | 21.2 | . | . | . | . | .
N/C(=N\OC(=O)c1ccc(Br)cc1)c1ccncc1 | 4.2 | 25.9 | 58.5* | 2.6 | 14.4 | 62.1* | 34.9 | 40.1 | 70.9* | 67.9* | 49.0
CCC(=O)N(C1=C(NC)C(=O)c2ccccc2C1=O)C(C)C | -0.8 | 3.3 | 86.5* | -0.4 | 58.9* | 32.6 | 27.6 | 49.8 | 22.9 | 40.1 | 1.1
Cc1ccc(CCNC(=O)c2cccc(N3CCCC3=O)c2)cc1 | 0.8 | -3.0 | -25.5 | -4.2 | 10.9 | 11.4 | . | . | . | . | .
CCS(=O)(=O)N1Cc2ccccc2CC1C(=O)N(C)Cc1ccc(OC)c(F)c1 (stereo not given) | -3.9 | 5.9 | -8.7 | -1.7 | 5.1 | -1.4 | . | . | . | . | .

From PubChem BioAssay
